Key:
[1] = substrate: CO[C@@H](C(=O)NCc1ccccc1)C(=O)Oc1cccc(C(=O)O)c1; assay: (§1) Activity at Streptomyces R61 DD-peptidase by spectrophotometry; details: Streptomyces sp. R61
In short: (§2)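 Steady-state kinetics in 100 mM MOPS, pH 7.5, 25 °C. Substrate stocks were made in DMSO and diluted into buffer to a final DMSO below 5%. Initial rates of enzyme-catalysed turnover were followed spectrophotometrically. Steady-state parameters were derived from these initial rates. Buffer hydrolysis of the substrates was measured separately as pseudo-first-order rate constants.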

[2] = substrate: C[C@@H](C(=O)NCc1ccccc1)C(=O)Oc1cccc(C(=O)O)c1; assay: as §1; details: Streptomyces sp. R61; in short: as §2
[3] = substrate: C[C@H](C(=O)NCc1ccccc1)C(=O)Oc1cccc(C(=O)O)c1; assay: as §1; details: Streptomyces sp. R61; in short: as §2
[4] = substrate: O=C(CC(=O)Oc1cccc(C(=O)O)c1)NCc1ccccc1; assay: as §1; details: Streptomyces sp. R61; in short: as §2
[5] = substrate: O=C(O)c1cccc(OC(=O)C2CCN(Cc3ccccc3)C2=O)c1; assay: as §1; details: Streptomyces sp. R61; in short: as §2
[6] = substrate: O=C(O)c1cccc(OC(=O)C2Cc3ccccc3N(Cc3ccccc3)C2=O)c1; assay: as §1; details: Streptomyces sp. R61; in short: as §2
[7] = substrate: CN(Cc1ccccc1)C(=O)CC(=O)Oc1cccc(C(=O)O)c1; assay: (§3) Ratio of Kcat to Km for Streptomyces R61 DD-peptidase; details: Streptomyces sp. R61; in short: as §2
[8] = substrate: CO[C@@H](C(=O)NCc1ccccc1)C(=O)Oc1cccc(C(=O)O)c1; assay: as §3; details: Streptomyces sp. R61; in short: as §2
[9] = substrate: C[C@@H](C(=O)NCc1ccccc1)C(=O)Oc1cccc(C(=O)O)c1; assay: as §3; details: Streptomyces sp. R61; in short: as §2
[10] = substrate: C[C@H](C(=O)NCc1ccccc1)C(=O)Oc1cccc(C(=O)O)c1; assay: as §3; details: Streptomyces sp. R61; in short: as §2
[11] = substrate: O=C(CC(=O)N(Cc1ccccc1)Cc1ccccc1)Oc1cccc(C(=O)O)c1; assay: as §3; details: Streptomyces sp. R61; in short: as §2
[12] = substrate: O=C(CC(=O)Oc1cccc(C(=O)O)c1)NCc1ccccc1; assay: as §3; details: Streptomyces sp. R61; in short: as §2
[13] = substrate: O=C(O)c1cccc(OC(=O)C(Cc2ccccc2)C(=O)NCc2ccccc2)c1; assay: as §3; details: Streptomyces sp. R61; in short: as §2
[14] = substrate: O=C(O)c1cccc(OC(=O)C2CCN(Cc3ccccc3)C2=O)c1; assay: as §3; details: Streptomyces sp. R61; in short: as §2
[15] = substrate: O=C(O)c1cccc(OC(=O)C2Cc3ccccc3N(Cc3ccccc3)C2=O)c1; assay: as §3; details: Streptomyces sp. R61; in short: as §2
[16] = substrate: CN(Cc1ccccc1)C(=O)CC(=O)Oc1cccc(C(=O)O)c1; assay: (§4) Activity at Enterobacter cloacae P99 beta-lactamase by spectrophotometry; in short: as §2
[17] = substrate: CO[C@@H](C(=O)NCc1ccccc1)C(=O)Oc1cccc(C(=O)O)c1; assay: as §4; in short: as §2
[18] = substrate: CO[C@H](C(=O)NCc1ccccc1)C(=O)Oc1cccc(C(=O)O)c1; assay: as §4; in short: as §2
[19] = substrate: C[C@@H](C(=O)NCc1ccccc1)C(=O)Oc1cccc(C(=O)O)c1; assay: as §4; in short: as §2
[20] = substrate: C[C@H](C(=O)NCc1ccccc1)C(=O)Oc1cccc(C(=O)O)c1; assay: as §4; in short: as §2
[21] = substrate: O=C(CC(=O)N(Cc1ccccc1)Cc1ccccc1)Oc1cccc(C(=O)O)c1; assay: as §4; in short: as §2
[22] = substrate: O=C(CC(=O)Oc1cccc(C(=O)O)c1)NCc1ccccc1; assay: as §4; in short: as §2
[23] = substrate: O=C(O)c1cccc(OC(=O)C(Cc2ccccc2)C(=O)NCc2ccccc2)c1; assay: as §4; in short: as §2
[24] = substrate: O=C(O)c1cccc(OC(=O)C2CCN(Cc3ccccc3)C2=O)c1; assay: as §4; in short: as §2
[25] = substrate: O=C(O)c1cccc(OC(=O)C2Cc3ccccc3N(Cc3ccccc3)C2=O)c1; assay: as §4; in short: as §2
[26] = substrate: CN(Cc1ccccc1)C(=O)CC(=O)Oc1cccc(C(=O)O)c1; assay: (§5) Ratio of Kcat to Km for Enterobacter cloacae P99 beta-lactamase; in short: as §2
[27] = substrate: CO[C@@H](C(=O)NCc1ccccc1)C(=O)Oc1cccc(C(=O)O)c1; assay: as §5; in short: as §2
[28] = substrate: CO[C@H](C(=O)NCc1ccccc1)C(=O)Oc1cccc(C(=O)O)c1; assay: as §5; in short: as §2
[29] = substrate: C[C@@H](C(=O)NCc1ccccc1)C(=O)Oc1cccc(C(=O)O)c1; assay: as §5; in short: as §2
[30] = substrate: C[C@H](C(=O)NCc1ccccc1)C(=O)Oc1cccc(C(=O)O)c1; assay: as §5; in short: as §2
[31] = substrate: O=C(CC(=O)N(Cc1ccccc1)Cc1ccccc1)Oc1cccc(C(=O)O)c1; assay: as §5; in short: as §2
[32] = substrate: O=C(CC(=O)Oc1cccc(C(=O)O)c1)NCc1ccccc1; assay: as §5; in short: as §2
[33] = substrate: O=C(O)c1cccc(OC(=O)C(Cc2ccccc2)C(=O)NCc2ccccc2)c1; assay: as §5; in short: as §2
[34] = substrate: O=C(O)c1cccc(OC(=O)C2CCN(Cc3ccccc3)C2=O)c1; assay: as §5; in short: as §2
[35] = substrate: O=C(O)c1cccc(OC(=O)C2Cc3ccccc3N(Cc3ccccc3)C2=O)c1; assay: as §5; in short: as §2
[36] = compound: O=C(CP(=O)(O)Oc1cccc(C(=O)O)c1)NCc1ccccc1; assay: Inhibition of Enterobacter cloacae P99 beta-lactamase assessed as inhibition of cephalothin turnover by spectrophotometry
In short: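 Initial rates of 200 μM cephalothin hydrolysis were measured spectrophotometrically in 100 mM MOPS, pH 7.5, at 25 °C. Compounds were added from DMSO stocks, with final DMSO below 5%.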

[37] = substrate: CN(Cc1ccccc1)C(=O)CC(=O)Oc1cccc(C(=O)O)c1; assay: (§6) Activity at Actinomadura R39 DD-peptidase by spectrophotometry; details: Actinomadura sp. R39; in short: as §2
[38] = substrate: CO[C@@H](C(=O)NCc1ccccc1)C(=O)Oc1cccc(C(=O)O)c1; assay: as §6; details: Actinomadura sp. R39; in short: as §2
[39] = substrate: C[C@H](C(=O)NCc1ccccc1)C(=O)Oc1cccc(C(=O)O)c1; assay: as §6; details: Actinomadura sp. R39; in short: as §2
[40] = substrate: O=C(O)c1cccc(OC(=O)C2CCN(Cc3ccccc3)C2=O)c1; assay: as §6; details: Actinomadura sp. R39; in short: as §2
[41] = substrate: CN(Cc1ccccc1)C(=O)CC(=O)Oc1cccc(C(=O)O)c1; assay: (§7) Ratio of Kcat to Km for Actinomadura R39 DD-peptidase; details: Actinomadura sp. R39; in short: as §2
[42] = substrate: CO[C@@H](C(=O)NCc1ccccc1)C(=O)Oc1cccc(C(=O)O)c1; assay: as §7; details: Actinomadura sp. R39; in short: as §2
[43] = substrate: C[C@H](C(=O)NCc1ccccc1)C(=O)Oc1cccc(C(=O)O)c1; assay: as §7; details: Actinomadura sp. R39; in short: as §2
[44] = substrate: O=C(CC(=O)Oc1cccc(C(=O)O)c1)NCc1ccccc1; assay: as §7; details: Actinomadura sp. R39; in short: as §2
[45] = substrate: O=C(O)c1cccc(OC(=O)C2CCN(Cc3ccccc3)C2=O)c1; assay: as §7; details: Actinomadura sp. R39; in short: as §2
[46] = substrate: O=C(O)c1cccc(OC(=O)C2Cc3ccccc3N(Cc3ccccc3)C2=O)c1; assay: as §7; details: Actinomadura sp. R39; in short: as §2

B1: D-alanyl-D-alanine carboxypeptidase (Streptomyces sp. R61), P15555 (protein)
chain: MVSGTVGRGTALGAVLLALLAVPAQAGTAAAADLPAPDDTGLQAVLHTALSQGAPGAMVRVDDNGTIHQLSEGVADRATGRAITTTDRFRVGSVTKSFSAVVLLQLVDEGKLDLDASVNTYLPGLLPDDRITVRQVMSHRSGLYDYTNDMFAQTVPGFESVRNKVFSYQDLITLSLKHGVTNAPGAAYSYSNTNFVVAGMLIEKLTGHSVATEYQNRIFTPLNLTDTFYVHPDTVIPGTHANGYLTPDEAGGALVDSTEQTVSWAQSAGAVISSTQDLDTFFSALMSGQLMSAAQLAQMQQWTTVNSTQGYGLGLRRRDLSCGISVYGHTGTVQGYYTYAFASKDGKRSVTALANTSNNVNVLNTMARTLESAFCGKPTTAKLRSATSSATTVERHEDIAPGIARD
Km [1]: 280 µM
kcat [1]: 9.4 s⁻¹
Km [2]: 90 µM
kcat [2]: 0.12 s⁻¹
Km [3]: 320 µM
kcat [3]: 7.63 s⁻¹
Km [4]: 104 µM
kcat [4]: 0.7 s⁻¹
Km [5]: > 200 µM
kcat [5]: > 3.6 ×10⁻³ /s
Km [6]: > 200 µM
kcat [6]: > 4.2 ×10⁻³ /s
kcat/Km [7]: < 0.15 M⁻¹ s⁻¹
kcat/Km [8]: 3.3 ×10⁴ /s/M
kcat/Km [9]: 1.31 ×10³ /s/M
kcat/Km [10]: 2.37 ×10⁴ /s/M
kcat/Km [11]: < 0.35 M⁻¹ s⁻¹
kcat/Km [12]: 70 M⁻¹ s⁻¹
kcat/Km [13]: < 0.2 M⁻¹ s⁻¹
kcat/Km [14]: 17.8 M⁻¹ s⁻¹
kcat/Km [15]: 21 M⁻¹ s⁻¹

B2: Beta-lactamase (Enterobacter cloacae), P05364 (protein)
chain: MMRKSLCCALLLGISCSALATPVSEKQLAEVVANTITPLMKAQSVPGMAVAVIYQGKPHYYTFGKADIAANKPVTPQTLFELGSISKTFTGVLGGDAIARGEISLDDAVTRYWPQLTGKQWQGIRMLDLATYTAGGLPLQVPDEVTDNASLLRFYQNWQPQWKPGTTRLYANASIGLFGALAVKPSGMPYEQAMTTRVLKPLKLDHTWINVPKAEEAHYAWGYRDGKAVRVSPGMLDAQAYGVKTNVQDMANWVMANMAPENVADASLKQGIALAQSRYWRIGSMYQGLGWEMLNWPVEANTVVEGSDSKVALAPLPVAEVNPPAPPVKASWVHKTGSTGGFGSYVAFIPEKQIGIVMLANTSYPNPARVEAAYHILEALQ
Km [16]: 700 µM
kcat [16]: 0.33 s⁻¹
Km [17]: > 1000 µM
kcat [17]: > 7.4 s⁻¹
Km [18]: > 1000 µM
kcat [18]: > 2.9 s⁻¹
Km [19]: 2800 µM
kcat [19]: 6.6 s⁻¹
Km [20]: 60 µM
kcat [20]: 1.17 s⁻¹
Km [21]: 32 µM
kcat [21]: 0.25 s⁻¹
Km [22]: 170 µM
kcat [22]: 41 s⁻¹
Km [23]: 2.6 µM
kcat [23]: 0.05 s⁻¹
Km [24]: 2500 µM
kcat [24]: 0.12 s⁻¹
Km [25]: 1400 µM
kcat [25]: 0.41 s⁻¹
kcat/Km [26]: 4.7 ×10² /s/M
kcat/Km [27]: 7.4 ×10³ /s/M
kcat/Km [28]: 2.9 ×10³ /s/M
kcat/Km [29]: 2.36 ×10³ /s/M
kcat/Km [30]: 2.13 ×10⁴ /s/M
kcat/Km [31]: 7.9 ×10³ /s/M
kcat/Km [32]: 2.45 ×10⁵ /s/M
kcat/Km [33]: 1.9 ×10⁴ /s/M
kcat/Km [34]: 50 M⁻¹ s⁻¹
kcat/Km [35]: 290 M⁻¹ s⁻¹
kcat/Km [36]: 45 M⁻¹ s⁻¹

B3: D-alanyl-D-alanine carboxypeptidase (Actinomadura sp. R39), P39045 (protein)
chain: MKQSSPEPLRPRRTGGRGGARRAAALVTIPLLPMTLLGASPALADASGARLTELREDIDAILEDPALEGAVSGVVVVDTATGEELYSRDGGEQLLPASNMKLFTAAAALEVLGADHSFGTEVAAESAPGRRGEVQDLYLVGRGDPTLSAEDLDAMAAEVAASGVRTVRGDLYADDTWFDSERLVDDWWPEDEPYAYSAQISALTVAHGERFDTGVTEVSVTPAAEGEPADVDLGAAEGYAELDNRAVTGAAGSANTLVIDRPVGTNTIAVTGSLPADAAPVTALRTVDEPAALAGHLFEEALESNGVTVKGDVGLGGVPADWQDAEVLADHTSAELSEILVPFMKFSNNGHAEMLVKSIGQETAGAGTWDAGLVGVEEALSGLGVDTAGLVLNDGSGLSRGNLVTADTVVDLLGQAGSAPWAQTWSASLPVAGESDPFVGGTLANRMRGTAAEGVVEAKTGTMSGVSALSGYVPGPEGELAFSIVNNGHSGPAPLAVQDAIAVRLAEYAGHQAPEGARMMRGPVQGSGELECSWVQAC
Km [37]: > 1000 µM
kcat [37]: > 3 ×10⁻³ /s
Km [38]: 53 µM
kcat [38]: 2.81 s⁻¹
Km [39]: > 1000 µM
kcat [39]: > 0.73 s⁻¹
Km [40]: > 1000 µM
kcat [40]: > 8 ×10⁻³ /s
kcat/Km [41]: 3 M⁻¹ s⁻¹
kcat/Km [42]: 5 ×10⁴ /s/M
kcat/Km [43]: 7.28 ×10² /s/M
kcat/Km [44]: < 1.5 M⁻¹ s⁻¹
kcat/Km [45]: 8 M⁻¹ s⁻¹
kcat/Km [46]: < 20 M⁻¹ s⁻¹

Source: ChEMBL document CHEMBL1157679, “Substituted aryl malonamates as new serine beta-lactamase substrates: structure-activity studies” (Bioorg Med Chem, 2010)
